Results taken from ChEMBL document CHEMBL2311305, “Antiproliferative potency of novel benzofuran-2-carboxamides on tumour cell lines: cell death mechanisms and determination of crystal structure” (Eur J Med Chem, 2013).
Activity calls are given as the source filed them. The rule behind the calls is not given here.

Assays:
HeLa = assay: Cytotoxicity against human HeLa cells after 72 hrs by MTT assay; format: functional, cell-based
Method in brief: (§1)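 Cells seeded at 3000-6000 per well on day 0, according to cell line doubling time. Compound added in five 10-fold dilutions, 72-h incubation, then MTT colorimetric read-out. Absorbances converted to percentage growth by NCI formulae. IC50 obtained by linear regression between the concentrations bracketing PG 50; ">100" assigned when no concentration reaches it. Quadruplicate points, three independent experiments.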

MIA PaCa-2 = assay: Cytotoxicity against human MIAPaCa2 cells after 72 hrs by MTT assay; format: functional, cell-based; method in brief: as §1
WI-38 = assay: Cytotoxicity against human WI38 cells after 72 hrs by MTT assay; format: cell-based; method in brief: as §1
SW-620 [1] = assay: Cytotoxicity against human SW620 cells after 72 hrs by MTT assay; format: functional, cell-based; method in brief: as §1
MCF7 = assay: Cytotoxicity against human MCF7 cells after 72 hrs by MTT assay; format: functional, cell-based; method in brief: as §1
SK-BR-3 = assay: Cytotoxicity against human SKBR3 cells after 72 hrs by MTT assay; format: functional, cell-based; conditions: SK-BR-3, 72 h; method in brief: as §1
SW-620 [2] = assay: Induction of mitotic catastrophe in human SW620 cells assessed as accumulation of G2/M phase cells at 5 to 10 uM after 24 to 48 hrs by PI-staining based flow cytometric analysis relative to control; format: functional, cell-based
SW-620 [3] = assay: Induction of apoptosis in human SW620 cells assessed as caspase9 activation at 10 uM after 24 to 48 hrs by caspase protease assay; format: functional, cell-based
Method in brief: (§2)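 Compound at 5 µM on SK-BR-3 and 10 µM on SW620. Cells harvested after 24 and 48 h, washed in PBS, lysed 10 min on ice, centrifuged. Lysate diluted to 3 mg/mL protein and mixed with DTT-containing reaction buffer and caspase-3, -8 or -9 substrate. Incubated 90 min at 37 °C in the dark. Absorbance read at 405 nm, duplicates, compared with untreated control.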

SW-620 [4] = assay: Induction of apoptosis in human SW620 cells assessed as caspase8 activation at 10 uM after 24 to 48 hrs by caspase protease assay; format: functional, cell-based; method in brief: as §2
SW-620 [5] = assay: Induction of apoptosis in human SW620 cells assessed as caspase3 activation at 10 uM after 24 to 48 hrs by caspase protease assay; format: functional, cell-based; method in brief: as §2
SW-620 [6] = assay: Induction of cell cycle arrest in human SW620 cells assessed as G2/M phase cells at 10 uM after 48 hrs by PI-staining based flow cytometric analysis (reference value: 8.9 +/- 0.4%); format: functional
SW-620 [7] = assay: Induction of cell cycle arrest in human SW620 cells assessed as S phase cells at 10 uM after 48 hrs by PI-staining based flow cytometric analysis (reference value: 39.9 +/- 0.5%); format: functional
SW-620 [8] = assay: Induction of cell cycle arrest in human SW620 cells assessed as G2/M phase cells at 5 uM after 48 hrs by PI-staining based flow cytometric analysis (reference value: 8.9 +/- 0.4%); format: functional
SW-620 [9] = assay: Induction of cell cycle arrest in human SW620 cells assessed as S phase cells at 5 uM after 48 hrs by PI-staining based flow cytometric analysis (reference value: 39.9 +/- 0.5%); format: functional
SW-620 [10] = assay: Induction of cell cycle arrest in human SW620 cells assessed as G1 phase cells at 5 uM after 48 hrs by PI-staining based flow cytometric analysis (reference value: 51.1 +/- 2.5%); format: functional
SW-620 [11] = assay: Induction of cell cycle arrest in human SW620 cells assessed as G1 phase cells at 10 uM after 48 hrs by PI-staining based flow cytometric analysis (reference value: 51.1 +/- 2.5%); format: functional
SW-620 [12] = assay: Induction of cell cycle arrest in human SW620 cells assessed as subG1 phase cells at 10 uM after 48 hrs by PI-staining based flow cytometric analysis (reference value: 8.5 +/- 2.1%); format: functional
SW-620 [13] = assay: Induction of cell cycle arrest in human SW620 cells assessed as subG1 phase cells at 5 uM after 48 hrs by PI-staining based flow cytometric analysis (reference value: 8.5 +/- 2.1%); format: functional
SW-620 [14] = assay: Induction of cell cycle arrest in human SW620 cells assessed as G2/M phase cells at 10 uM after 24 hrs by PI-staining based flow cytometric analysis (reference value: 12.6 +/- 1%); format: functional
SW-620 [15] = assay: Induction of cell cycle arrest in human SW620 cells assessed as G2/M phase cells at 5 uM after 24 hrs by PI-staining based flow cytometric analysis (reference value: 12.6 +/- 1%); format: functional
SW-620 [16] = assay: Induction of cell cycle arrest in human SW620 cells assessed as S phase cells at 10 uM after 24 hrs by PI-staining based flow cytometric analysis (reference value: 41.1 +/- 0.8%); format: functional
SW-620 [17] = assay: Induction of cell cycle arrest in human SW620 cells assessed as S phase cells at 5 uM after 24 hrs by PI-staining based flow cytometric analysis (reference value: 41.1 +/- 0.8%); format: functional
SW-620 [18] = assay: Induction of cell cycle arrest in human SW620 cells assessed as G1 phase cells at 10 uM after 24 hrs by PI-staining based flow cytometric analysis (reference value: 46.3 +/- 1.8%); format: functional
SW-620 [19] = assay: Induction of cell cycle arrest in human SW620 cells assessed as G1 phase cells at 5 uM after 24 hrs by PI-staining based flow cytometric analysis (reference value: 46.3 +/- 1.8%); format: functional
SW-620 [20] = assay: Induction of cell cycle arrest in human SW620 cells assessed as subG1 phase cells at 10 uM after 24 hrs by PI-staining based flow cytometric analysis (reference value: 6.9 +/- 2.1%); format: functional
SW-620 [21] = assay: Induction of cell cycle arrest in human SW620 cells assessed as subG1 phase cells at 5 uM after 24 hrs by PI-staining based flow cytometric analysis (reference value: 6.9 +/- 2.1%); format: functional

CN(C)c1ccc(NC(=O)c2cc3ccccc3o2)cc1
IC50 (HeLa; hela): 83.7 µM
IC50 (MIA PaCa-2; mia paca-2): > 100 µM
IC50 (WI-38; wi-38): > 100 µM
IC50 (SW-620 [1]; sw-620): 86 µM
IC50 (MCF7; mcf7): 35.6 µM

CC(=O)Nc1ccc(NC(=O)c2cc3ccccc3o2)cc1
IC50 (HeLa; Homo sapiens, HeLa, 72 h): 77.3 µM
IC50 (MIA PaCa-2; Homo sapiens, MIA PaCa-2, 72 h): > 100 µM
IC50 (WI-38; Homo sapiens, WI-38, 72 h): 71.2 µM
IC50 (SW-620 [1]; Homo sapiens, SW-620, 72 h): > 100 µM
IC50 (MCF7; Homo sapiens, MCF7, 72 h): 45.1 µM
IC50 (SK-BR-3): > 100 µM

N#Cc1ccc2nc(NC(=O)c3cc4ccccc4o3)[nH]c2c1
IC50 (HeLa; Homo sapiens, HeLa, 72 h): > 100 µM
IC50 (MIA PaCa-2; Homo sapiens, MIA PaCa-2, 72 h): > 100 µM
IC50 (WI-38; Homo sapiens, WI-38, 72 h): 9.1 µM
IC50 (SW-620 [1]; Homo sapiens, SW-620, 72 h): 9.2 µM
IC50 (MCF7; Homo sapiens, MCF7, 72 h): > 100 µM
IC50 (SK-BR-3): > 100 µM

O=C(Nc1nc2ccc([N+](=O)[O-])cc2[nH]1)c1cc2ccccc2o1
IC50 (HeLa; Homo sapiens, HeLa, 72 h): 9.2 µM
IC50 (MIA PaCa-2; Homo sapiens, MIA PaCa-2, 72 h): 9.3 µM
IC50 (WI-38; Homo sapiens, WI-38, 72 h): 8.6 µM
IC50 (SW-620 [1]; Homo sapiens, SW-620, 72 h): 6.9 µM
IC50 (MCF7; Homo sapiens, MCF7, 72 h): 5.2 µM
IC50 (SK-BR-3): > 100 µM

O=C(Nc1ccc(C2=NCCN2)cn1)c1cc2ccccc2o1
IC50 (HeLa; Homo sapiens, HeLa, 72 h): 71.9 µM
IC50 (MIA PaCa-2; Homo sapiens, MIA PaCa-2, 72 h): > 100 µM
IC50 (WI-38; Homo sapiens, WI-38, 72 h): 68.7 µM
IC50 (SW-620 [1]; Homo sapiens, SW-620, 72 h): 67.1 µM
IC50 (MCF7; Homo sapiens, MCF7, 72 h): > 100 µM
IC50 (SK-BR-3): > 100 µM

Cl.O=C(Nc1ccc(C2=NCCN2)cc1)c1cc2ccccc2o1
Activity (SW-620 [2]): Active
Activity (SW-620 [3]): inactive
Activity (SW-620 [4]): inactive
Activity (SW-620 [5]): inactive
Activity (SW-620 [6]): 10.5%
Activity (SW-620 [7]): 42.6%
Activity (SW-620 [8]): 8.3%
Activity (SW-620 [9]): 40.7%
Activity (SW-620 [10]): 46.8%
Activity (SW-620 [11]): 46.9%
Activity (SW-620 [12]): 8.2%
Activity (SW-620 [13]): 4.9%
Activity (SW-620 [14]): 13.5%
Activity (SW-620 [15]): 12.7%
Activity (SW-620 [16]): 40.9%
Activity (SW-620 [17]): 43.9%
Activity (SW-620 [18]): 45.7%
Activity (SW-620 [19]): 43.4%
Activity (SW-620 [20]): 10.4%
Activity (SW-620 [21]): 7.1%
IC50 (HeLa; Homo sapiens, HeLa, 72 h): 27.5 µM
IC50 (MIA PaCa-2; Homo sapiens, MIA PaCa-2, 72 h): 31.5 µM
IC50 (WI-38; Homo sapiens, WI-38, 72 h): 23.3 µM
Activity (SW-620 [1]): Dose-dependent effect
IC50 (SW-620 [1]; Homo sapiens, SW-620, 72 h): 6.4 µM
IC50 (MCF7; Homo sapiens, MCF7, 72 h): 26.2 µM
IC50 (SK-BR-3): 40.5 µM

N#Cc1ccc(NC(=O)c2cc3ccccc3o2)nc1
IC50 (HeLa; Homo sapiens, HeLa, 72 h): 23.9 µM
IC50 (MIA PaCa-2; Homo sapiens, MIA PaCa-2, 72 h): 44.7 µM
IC50 (WI-38; Homo sapiens, WI-38, 72 h): 52.4 µM
IC50 (SW-620 [1]; Homo sapiens, SW-620, 72 h): 69.2 µM
IC50 (MCF7; Homo sapiens, MCF7, 72 h): 5.3 µM
IC50 (SK-BR-3): > 100 µM
